NadD block = inhibitors of Staphylococcus aureus NadD | purified NadD enzyme, colorimetric absorbance read-out | inhibition, % at 20 µM | 0.78% of 360,000 active | AID 602399; in the data active = inhibition above about 26%
HCV core dimer = blocks dimerization of HCV core protein | inhibition, % at 5 µM | 0.33% of 300,000 active | TR-FRET GST/Flag-core106 dimerization, 1536-well;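 active = inhibition above the mean of all tested compounds plus 3 SD, set per screening campaign, cut at about 45% in these data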
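Assay system: tagged HCV core106 pair (GST and Flag); medium: KF-containing HEPES buffer, pH 7.45, DTT, CHAPS, BSA; also added: Eu donor and XL665 acceptor anti-tag antibodies; dosing: 5 µM single dose; timing: compound-protein-antibody incubation 4 h at 22.5 °C; signal: TR-FRET 671 and 617 nm emission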
Fh CTSL1 inh = counter-screen for PFM18AAP inhibitors: inhibitors of F. hepatica cathepsin L1; 0.49% of 300,000 active; recombinant F. hepatica cathepsin L1, Z-Leu-Arg-MCA fluorescence; inhibition, % at 5.96 µM;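 active = inhibition above the mean of all tested compounds plus 3 SD, set per screening campaign, cut at about 17% in these data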;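 also: 0% = plate median of test compound wells and 100% = 1 µM Z-Phe-Ala-diazomethylketone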
PP5 inh = PP5 (human) phosphatase inhibition. P53041. purified PP5c, OMFP substrate fluorescence. inhibition, % at 6.7 µM. 0.18% of 320,000 active. AID 1987;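 active = inhibition above the campaign's mean inhibition across all tested compounds plus 3 SD, cut at about 9.5% in these data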;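 also: 0% = DMSO only and 100% = 100 µM cantharidin control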
PP1 counter = PP1-alpha (human) inhibition in PP5 counter-screen | P62136 | purified PP1alpha, OMFP fluorescence | inhibition, % at 6.7 µM | 0.9% of 320,000 active | AID 2235;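 active = inhibition above the mean inhibition of all tested compounds plus 3 SD, computed separately for each screening campaign, cut at about 15% in these data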
Target sequence (P62136 whole entry, looked up): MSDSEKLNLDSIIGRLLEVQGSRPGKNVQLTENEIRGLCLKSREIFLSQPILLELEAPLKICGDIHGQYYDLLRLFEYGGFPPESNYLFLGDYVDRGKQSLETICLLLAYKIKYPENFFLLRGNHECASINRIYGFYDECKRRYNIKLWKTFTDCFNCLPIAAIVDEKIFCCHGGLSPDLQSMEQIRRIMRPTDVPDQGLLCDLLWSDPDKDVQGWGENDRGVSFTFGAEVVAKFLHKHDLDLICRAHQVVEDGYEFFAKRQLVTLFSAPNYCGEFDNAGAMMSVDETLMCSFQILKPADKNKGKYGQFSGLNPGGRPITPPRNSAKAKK
Myeloid diff 2 = myeloid differentiation induction; ER-HoxA9 myeloid progenitors, lysozyme-GFP differentiation, flow cytometry; calls only at 10 µM; 1% of 360,000 active;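 active = normalized GFP-positive differentiation at or above the plate's own cutoff, the solvent-only control mean plus 3 SD; inconclusive = no clear call, values can overlap the other calls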;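 also: cells exposed to compound for four days before flow analysis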
PP1 confirm = human PP1 phosphatase inhibition, confirmation. shares compounds with PP1 counter. purified PP1alpha, OMFP substrate fluorescence. inhibition, % at 6.7 µM. 52% of 1,900 active;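 active = mean PP1 inhibition above a set limit taken from the earlier primary screen, cut at about 15% in these data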
PP5 inh counter = inhibits human PP5 phosphatase in PP1 counter-screen. shares compounds with PP1 counter. purified PP5c, OMFP fluorescence. AID 2360. inhibition, % at 6.7 µM. 4% of 1,900 active;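 active = mean PP5 inhibition over triplicate wells above about 9.5% taken from the earlier PP1 screen, limit read from the data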
An asterisk follows results filed as active; i = inactive; ? = inconclusive; . = not tested or not shown. Sampled rows, rich in hits. Any-hit rate of the full collection: about 3.1%.

SMILES | NadD block | HCV core dimer | Fh CTSL1 inh | PP5 inh | PP1 counter | Myeloid diff 2 | PP1 confirm | PP5 inh counter
Cc1cc(C2=NNC(=Nc3ccc(S(=O)(=O)N4CCOCC4)cc3)SC2)c(C)n1C | 25 | 45 | 7 | 0 | 18* | i | -1 | -3
COc1cc(NC(=O)Cc2c(C(=O)O)[nH]c3ccccc23)cc(OC)c1OC | 0 | 2 | 2 | 0 | 18* | i | 2 | -1
CCOc1ccc(OCCC(=O)OCC(=O)Nc2cc(OCC)c(N3CCOCC3)cc2OCC)cc1 | -4 | 7 | 2 | 2 | -5 | i | . | .
C#CCOCCOCCOCCNc1nc(N2CCN(C(=O)[C@H]([C@@H](C)CC)n3cc(CCCN=C(N)N)nn3)CC2)nc(N2CCN(C(=O)[C@H](CCCCN)n3cc(CCCC)nn3)CC2)n1 | 1 | -25 | 3 | 1 | 7 | i | . | .
O=C(N/N=C/c1cc([N+](=O)[O-])ccc1O)c1cccc(N2CCCC2=O)c1 | -1 | -1 | 3 | 3 | 25* | i | 21* | -5
NC(=O)CC(NC(=O)Cc1ccc(Br)cc1)c1ccc(N2CCN(c3ccc(F)cc3)CC2)c([N+](=O)[O-])c1 (stereo not given) | 2 | -3 | 3 | 3 | 18* | i | 15 | 0
Cc1ccc(-n2c(C)cc(-c3csc(N)n3)c2C)cc1 | 30* | 43 | 0 | -1 | 19* | i | 2 | -2
O=C(NC1CCCC1)c1cccc(S(=O)(=O)N2CCOCC2)c1 | 1 | . | . | 4 | -3 | i | . | .
CC(C)(C)c1cc(NCCCn2ccnc2)n2ncc(-c3ccc(Cl)cc3)c2n1 | 19 | 3 | 4 | 10* | 38* | i | 39* | 4
Cc1cc(C)n2c(Nc3c(C)cccc3C)c(-c3ccccn3)nc2n1 | 5 | . | . | . | . | i | . | .
O=C(Nc1nc(-c2cccnc2)cs1)c1ccccc1Cl | 3 | 4 | -2 | 0 | 20* | i | 23* | -6
CC(C)CCN1CCN=C1Nc1ccccc1 | 0 | -8 | -3 | -1 | -5 | i | . | .
O=C(CN1C(=O)S/C(=C\c2ccc(Cl)cc2)C1=O)NNC(=O)c1ccccc1O | 23 | 4 | 2 | 0 | 18* | i | 12 | -6
CC(C)CCN(C(=O)C1CSC2(C)CCC(=O)N12)c1c(N)n(Cc2ccccc2)c(=O)[nH]c1=O (stereo not given) | -4 | 1 | 6 | 0 | -2 | i | . | .
COc1ccc(C2C(C(C)=O)=C(O)C(=O)N2c2ccc(Br)cc2)cc1 (stereo not given) | 4 | -1 | 4 | 3 | 18* | i | 17* | -3
CCOC(=O)[C@]12CCC=C1N(Cc1ccc3c(c1)OCO3)C(=O)[C@H](CC(=O)N1CCOCC1)C2 | 7 | . | . | . | . | i | . | .
COc1ccc(C(=O)[C@H]2[C@H]3C(=O)N(c4ccc(OC(C)=O)cc4)C(=O)[C@H]3C3C=CC=NN32)cc1 (stereo not given in full) | 13 | 26 | 1 | 1 | 6 | i | . | .
Cc1ccc(S(=O)(=O)N2CCOCC2)cc1C(=O)Nc1ccc(S(=O)(=O)Nc2nccs2)cc1 | -1 | 0 | -4 | 0 | 30* | i | 0 | -3
Cc1ccc(C(=O)NC(=S)Nc2ccccc2N2CCOCC2)cc1C | -1 | 6 | -2 | 0 | -2 | i | . | .
C[C@H](CO)N1C[C@H](C)[C@@H](CN(C)Cc2ccc3c(c2)OCCN3C)OCc2cnnn2CCCC1=O | 9 | . | . | . | . | i | . | .
COC(=O)c1ccccc1N1C(=O)C2C(C1=O)[C@H]1C=C[C@@H]2C1 (stereo not given in full) | -2 | -3 | -4 | 3 | 1 | i | . | .
Cc1nc(S/C(=C/c2ccc(-c3cc(Cl)ccc3C)o2)C(=O)O)n[nH]1 | 19 | -2 | 5 | 3 | 19* | i | 18* | 1

Screening results: PubChem, several laboratories
